ChEMBL document CHEMBL1687750, “Nonclinical pharmacokinetics of oseltamivir and oseltamivir carboxylate in the central nervous system” (Antimicrob Agents Chemother, 2009)

Test system: CCOC(=O)C1=C[C@@H](OC(CC)CC)[C@H](NC(C)=O)[C@@H](N)C1
Test: Activity of human MDR1-mediated drug permeability expressed in pig LLC-PK1 cells
Format: cell-based
How it was run: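 P-gp-transfected LLC-PK1 monolayers; 14C-labelled substrate (0.1 to 10 mM) plus Lucifer yellow added to the apical or basolateral donor side, ± elacridar 1 μM; 37°C, 5% CO2; acceptor sampled at 30 min and 1, 2, 3 h and counted by scintillation; Pe from the 3 h point, not corrected for marker flux; B-to-A/A-to-B ratio; three inserts per condition, mean.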

Substance: ATP-dependent translocase ABCB1 (Homo sapiens)
- Km: 4.2 mM
- Vmax: 0.000534 µmol/min
